Experiment [1] relates to Colletotrichum graminicola. The experiment is described as follows: Fungicidal activity against tebuconazole-nonadapted wild type Colletotrichum graminicola CgM2 assessed as inhibition of radial growth rate at 23 degC in darkness. It counts as functional. As to conditions: for EC50: Colletotrichum graminicola, CgM2, read-out: ED50 (the source's name). A digest of the protocol:
(§1)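 Radial growth on solid complete medium, 23°C, darkness. Colony diameters were read at 3 and 6 days after inoculation and compared with drug-free control plates. Azoles and picoxystrobin were dissolved in 12% (wt/vol) Cremophor EL and tested at 0–2.5 μg/ml. Caspofungin, amphotericin B and nystatin were dissolved in water and tested from 0.00025 μg/ml; caspofungin plates used sucrose (10 mg/ml) in place of glucose.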

Experiment [2] has as its system Colletotrichum graminicola. Briefly: Fungicidal activity against tebuconazole-adapted wild type Colletotrichum graminicola CgM2 assessed as inhibition of radial growth rate at 23 degC in darkness. The class given is functional. As to conditions: for EC50: Colletotrichum graminicola, CgM2, read-out: ED50 (the source's name). In short, it runs like this: as §1
In experiment [3] the test system is Colletotrichum graminicola. The experiment is described as follows: Ratio of ED50 for tebuconazole-adapted wild type Colletotrichum graminicola CgM2 to ED50 for tebuconazole-nonadapted wild type Colletotrichum graminicola CgM2. It counts as functional. A digest of the protocol: (§2)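 Values came from logit transformation and linear regression, with confidence intervals at α = 0.05. Ratios compare tebuconazole-adapted with nonadapted CgM2.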

Experiment [4] deals with Colletotrichum graminicola. Briefly: Ratio of ED90 for tebuconazole-adapted wild type Colletotrichum graminicola CgM2 to ED90 for tebuconazole-nonadapted wild type Colletotrichum graminicola CgM2. It counts as functional. A digest of the protocol:
as §2

In experiment [5] the test system is Colletotrichum graminicola. The experiment is described as follows: Fungicidal activity against compound-adapted wild type Colletotrichum graminicola CgM2 assessed as inhibition of radial growth rate at 30 ppm at 23 degC in darkness after 7 days. The class given is functional, organism-based. A digest of the protocol: (§3)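 Isolate CgM2: 1 × 10^6 conidia grown in 50 ml liquid complete medium (CM), 7 days in darkness at 23°C. Adapted lines were passed through tebuconazole at 1, 5 and 20 μg/ml, then kept on CM plates containing 5 and 8 μg/ml (4 weeks each) and finally 30 μg/ml. Radial growth on CM plates was compared with that of the nonadapted strain.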

The test system of experiment [6] is Colletotrichum graminicola. Briefly: Fungicidal activity against compound-nonadapted wild type Colletotrichum graminicola CgM2 assessed as inhibition of radial growth rate at 30 ppm at 23 degC in darkness after 7 days. It counts as functional, organism-based. A digest of the protocol:
as §3

The values below come from ChEMBL document CHEMBL1153830, “Treatment of a clinically relevant plant-pathogenic fungus with an agricultural azole causes cross-resistance to medical azoles and potentiates caspofungin efficacy” (2007).

Converted amounts (≈) assume the structure as drawn. The source made the active and inactive calls. The rule behind the calls is not given here.

For the compound `Cc1cc(C2CCCCC2)n(O)c(=O)c1.NCCO` [CICLOPIROX OLAMINE], in experiment [1], the ED90 came out at 64.842 µg/mL and the EC50 was 9.83 µg/mL. Besides, in experiment [2], the ED90 turned out to be 54.616 µg/mL and the EC50 stood at 3.67 µg/mL.
`COC1=CC(=O)C[C@@H](C)[C@]12Oc1c(Cl)c(OC)cc(OC)c1C2=O` [GRISEOFULVIN]: in experiment [1], the ED90 is 5.503 µg/mL (≈ 15.6 µM) and the EC50 is 0.607 µg/mL (≈ 1.72 µM). Further, in experiment [2], the ED90 was 5.839 µg/mL (≈ 16.6 µM) and the EC50 amounted to 0.051 µg/mL (≈ 0.145 µM).
The like results for `Clc1ccc(COC(Cn2ccnc2)c2ccc(Cl)cc2Cl)c(Cl)c1` (centres undefined) [MICONAZOLE] were, in that order, 1.327 µg/mL (≈ 3.19 µM), 0.028 µg/mL (≈ 0.0673 µM), 4.386 µg/mL (≈ 10.5 µM) and 0.048 µg/mL (≈ 0.115 µM).
With `CC(C)(C)C(O)(CCc1ccc(Cl)cc1)Cn1cncn1` (centres undefined) [TEBUCONAZOLE], the ED90 in experiment [1] was 0.504 µg/mL (≈ 1.64 µM); in experiment [2], 13.534 µg/mL (≈ 44 µM). Also, the EC50 in experiment [1] was 0.059 µg/mL (≈ 0.192 µM); in experiment [2], 0.423 µg/mL (≈ 1.37 µM). Besides, the results for the “fold change (FC)” value in experiment [3] and in experiment [4] were 7 and 27, respectively. For the same compound, the result in experiment [5] was inactive. In addition, the outcome in experiment [6] was Active.
Turning to `Clc1ccccc1C(c1ccccc1)(c1ccccc1)n1ccnc1` [CLOTRIMAZOLE], the ED90 in experiment [1] is 2.44 µg/mL (≈ 7.08 µM); in experiment [2] it was 6.485 µg/mL (≈ 18.8 µM). The values for the EC50 in experiment [1] and in experiment [2] were 0.128 µg/mL (≈ 0.371 µM) and 0.145 µg/mL (≈ 0.42 µM), respectively.
The like results for `CCC(C)(C)c1ccc(CC(C)CN2C[C@@H](C)O[C@@H](C)C2)cc1` (some centres undefined) [AMOROLFINE] were, in that order, 0.347 µg/mL (≈ 1.09 µM), 0.36 µg/mL (≈ 1.13 µM), 0.03 µg/mL (≈ 0.0945 µM) and 0.023 µg/mL (≈ 0.0724 µM).
The like results for `C[C@@H]1[C@H](O)[C@@H](C)/C=C/C=C/C=C/C=C/C=C/C=C/C=C/[C@H](O[C@@H]2O[C@H](C)[C@@H](O)[C@H](N)[C@@H]2O)C[C@@H]2O[C@](O)(C[C@@H](O)C[C@@H](O)[C@H](O)CC[C@@H](O)C[C@@H](O)CC(=O)O[C@H]1C)C[C@H](O)[C@H]2C(=O)O` [AMPHOTERICIN B] were, in that order, 2.147 µg/mL (≈ 2.32 µM), 0.873 µg/mL (≈ 0.945 µM), 0.03 µg/mL (≈ 0.0325 µM) and 0.007 µg/mL (≈ 0.00758 µM).
`CCC(C)n1ncn(-c2ccc(N3CCN(c4ccc(OCC5COC(Cn6cncn6)(c6ccc(Cl)cc6Cl)O5)cc4)CC3)cc2)c1=O` (centres undefined) [ITRACONAZOLE]: the ED90 in experiment [1] amounted to 1.351 µg/mL (≈ 1.91 µM); in experiment [2], 8.848 µg/mL (≈ 12.5 µM). Besides, the EC50 amounted to 0.007 µg/mL (≈ 0.00992 µM) in experiment [1] and 0.014 µg/mL (≈ 0.0198 µM) in experiment [2].
`Cc1cccc(N(C)C(=S)Oc2ccc3ccccc3c2)c1` [TOLNAFTATE]: the ED90 is 104.107 µg/mL (≈ 339 µM) in experiment [1] and 98.71 µg/mL (≈ 321 µM) in experiment [2]. For the same compound, the EC50 came to 0.582 µg/mL (≈ 1.89 µM) in experiment [1] and 0.537 µg/mL (≈ 1.75 µM) in experiment [2].
On the same counts, the results for `CC(=O)N1CCN(c2ccc(OCC3COC(Cn4ccnc4)(c4ccc(Cl)cc4Cl)O3)cc2)CC1` (centres undefined) [KETOCONAZOLE] are 1.492 µg/mL (≈ 2.81 µM), 12.419 µg/mL (≈ 23.4 µM), 0.115 µg/mL (≈ 0.216 µM) and 0.552 µg/mL (≈ 1.04 µM).
With `C[C@@H](c1ncncc1F)[C@](O)(Cn1cncn1)c1ccc(F)cc1F` [VORICONAZOLE], in experiment [1], the ED90 came out at 0.228 µg/mL (≈ 0.653 µM) and the EC50 is 0.018 µg/mL (≈ 0.0515 µM). In experiment [2], the ED90 worked out at 1.328 µg/mL (≈ 3.8 µM) and the EC50 was 0.045 µg/mL (≈ 0.129 µM).
As for `CCCN(CCOc1c(Cl)cc(Cl)cc1Cl)C(=O)n1ccnc1` [PROCHLORAZ], the ED90 in experiment [1] is 0.087 µg/mL (≈ 0.231 µM); in experiment [2] it was 0.72 µg/mL (≈ 1.91 µM). For the same compound, the EC50 in experiment [1] was found to be 0.004 µg/mL (≈ 0.0106 µM); in experiment [2], 0.011 µg/mL (≈ 0.0292 µM). The entries for the “fold change (FC)” value in experiment [3] and in experiment [4] were 2.75 and 8, respectively.
On to NYSTATIN, for which the ED50 in experiment [1] came to 0.03 µg/mL; in experiment [2], 0.023 µg/mL. Moreover, the ED90 in experiment [1] is 2.41 µg/mL; in experiment [2], 0.896 µg/mL.
`CO/C=C(/C(=O)OC)c1ccccc1COc1cccc(C(F)(F)F)n1` [PICOXYSTROBIN]: the values for the ED90 in experiment [1] and in experiment [2] were 0.148 µg/mL (≈ 0.403 µM) and 1.041 µg/mL (≈ 2.83 µM), respectively. Besides, the EC50 in experiment [1] turned out to be 0.006 µg/mL (≈ 0.0163 µM); in experiment [2], 0.026 µg/mL (≈ 0.0708 µM). The “fold change (FC)” value in experiment [3] was 4; in experiment [4], 7.
